Shown are actives, neighbours in structure and some others; about 2.4% of the full set was active somewhere.
UBC13 polyUb: blocks human UBC13 polyubiquitin chain formation | AID 485273 | 0.47% of 330,000 active | inhibition, % at 20 µM | TR-FRET; in the data active = inhibition above about 45%, passing the limit was not always enough
Target sequence (P61088 whole entry, looked up): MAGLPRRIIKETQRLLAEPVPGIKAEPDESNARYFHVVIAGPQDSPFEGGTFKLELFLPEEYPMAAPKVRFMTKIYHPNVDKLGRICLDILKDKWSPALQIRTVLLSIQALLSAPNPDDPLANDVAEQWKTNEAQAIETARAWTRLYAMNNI
ANO1 block: blocks the mouse calcium-activated chloride channel TMEM16A | AID 588511 | 1.2% of 310,000 active | Q8BHY3 | HEK293 TMEM16A/YFP iodide influx fluorescence, ionomycin | normalized B-score (activity score, 25-100; higher = stronger inhibition) at 10 µM;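 active = ratio plate-corrected score three or more library SD toward inhibition, starting fluorescence score within five deviations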;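 note: score derived from kinetic fluorescence span divided by baseline fluorescence per well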
DNA FID counter: displaces DNA intercalator in HCV helicase counter-screen | 0.17% of 290,000 active | DNA fluorescent intercalator displacement, fluorescence | AID 1845 | inhibition, % at 7.9 µM; in the data active = inhibition above about 37%;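 note: 0% = vehicle and 100% = reference compound; higher means more ethidium bromide displaced from hairpin DNA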
ANO1 activ: activators or potentiators of mouse TMEM16A chloride channel; Q8BHY3; HEK293 TMEM16A/YFP-H148Q/I152L, iodide quench fluorescence; active compounds read low; B-score at 10 µM; 0.3% of 340,000 active; AID 623877;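 active = fluorescence-ratio B-score plate-corrected deviation score at least 3 library SD below zero, with starting fluorescence score within 5 deviations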;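 note: channel opened by trigger with iodide after compound preincubation; score built on the fluorescence ratio of max minus min over baseline; more negative score means more quench and so TMEM16A activation or potentiation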
Apaf1 inhib: human Apaf-1 inhibition. inhibition, % at 20 µM. reconstituted apoptosome caspase-3 activity, DEVD-Rh110 fluorescence. O14727. 0.71% of 330,000 active. AID 489030; active = inhibition of at least 40% at 20 µM;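 note: plate controls were DMSO wells for no effect and DEVD-CHO caspase inhibitor wells for full effect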
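detection = Rh110 fluorescence intensity | test system = biochemical Apaf-1 apoptosome reconstitution | also added = cytochrome c and DEVD-Rh110 substrate | schedule = 30 min plus 50 min, RT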
Active calls of the source: *; i = inactive; . = not tested or not shown.

SMILES	UBC13 polyUb	ANO1 block	DNA FID counter	ANO1 activ	Apaf1 inhib
COC(=O)c1cccc(-c2ccc(C(c3c(C)[nH][nH]c3=O)c3c(C)[nH][nH]c3=O)o2)c1	-53	i	-9	i	81*
C/C(=N\NC(=O)c1ccc(O)cc1)c1ccc2c(c1)Nc1ccccc1S2	-2	25*	5	i	12
CCCCCC(C)NC(=O)c1cc(S(=O)(=O)N2CCCCC2)ccc1N1CCOCC1 (configuration not stated)	12	.	.	i	7
COc1ccc(S(=O)(=O)N2CCCOC2CNC(=O)C(=O)NCCCn2ccnc2)cc1 (configuration not stated)	6	i	0	-7.3*	0
COc1cc([N+](=O)[O-])ccc1-c1ccc(/C=C2\C(=O)ON=C2c2ccccc2)o1	.	.	.	-5.7*	.
COC(=O)c1cc(S(=O)(=O)NCCc2ccc(C)cc2)c[nH]1	-2	25*	-13	i	3
CCC(CC)C(=O)Oc1c(Sc2ccccc2[N+](=O)[O-])c(C)nn1C(C)(C)C	4	i	-2	-10*	17
COc1cc2c(cc1C1NC(=S)NC(C)=C1C(N)=O)CCCC2 (configuration not stated)	-1	i	-6	i	-4
O=c1c2c(-c3ccccc3)csc2ncn1/N=C/c1cccc([N+](=O)[O-])c1O	-20	25*	-2	i	3
CCN(CC)CCN(C(=O)CCS(=O)(=O)c1ccccc1)c1nc2c(C)cc(C)cc2s1	10	i	24	i	4
CCOC(=O)c1c(CSC(=N)N)n(-c2ccc(C)cc2)c2cc(Br)c(OC(C)=O)cc12	56*	100*	5	i	46*
CC(C)(C)OC(=O)C[C@@H]1C/C=C\C[C@@H](CC(=O)N(CCO)Cc2ccccc2)C(=O)NCCOC1=O	-17	.	.	-4.8*	1
C=CCNC(=O)/C(=C\c1ccc(OC)cc1)NC(=O)c1ccc([N+](=O)[O-])cc1	-4	i	7	i	1
CC(C)C(C)(C#N)NC(=O)CSc1nnc(-c2ccncc2)n1Cc1ccccc1 (configuration not stated)	-6	25*	-18	i	3
O=C(Cn1[nH]c(=O)c2ccccc2c1=O)Nc1cccc(S(=O)(=O)N2CCCCCC2)c1	8	100*	-9	i	13
COc1ccc(N2CCN(C(=O)CN3CCN(c4nc(-c5ccc(F)cc5)cs4)CC3)CC2)cc1	13	25*	-4	i	10
C=C(C)COc1ccc(-c2[nH]ncc2Oc2ccccc2OCC)c(O)c1	21	100*	-7	i	25
O=C(NCc1ccccc1)C(c1cccnc1)N(C(=O)c1csnn1)c1ccccc1 (configuration not stated)	-2	i	-16	i	1
O=C(Nc1cc(S(=O)(=O)Nc2ccccc2F)ccc1Cl)c1ccc(F)cc1F	-8	.	.	i	14
CC1(C)Cc2c(sc(NC(=O)c3ccc(C(=O)c4ccccc4)cc3)c2C#N)C(C)(C)N1	-2	i	38*	i	7
CCOC(=O)c1sc(NC(=O)CSc2n[nH]c(-c3ccccc3)n2)c(C#N)c1C	-25	100*	2	i	4
Cc1cccc(C)c1OCc1cc(C(=O)N2CCN(c3ccccc3)CC2C)no1 (configuration not stated)	-17	i	-28	i	28
C#CCOc1c(/C=C\c2nc(O)c([N+](=O)[O-])c(=O)[nH]2)cc(Br)cc1OC	-4	i	-17	i	12
COc1ccc(NC(=O)COC(=O)c2ccco2)c([N+](=O)[O-])c1	3	i	5	i	-8
CCCNc1ncnc2c1cnn2C1CCCCO1 (configuration not stated)	.	.	.	i	.
SMILES	UBC13 polyUb	ANO1 block	DNA FID counter	ANO1 activ	Apaf1 inhib
COc1ccc(OCc2cc(C(=O)NCc3nc(C)cs3)no2)c(Cl)c1	-2	i	-29	i	-1
Cc1c(C(=O)N2CCNCC2)oc2ccccc12	-2	i	-2	i	-2
Clc1ccccc1-c1nnc2sc(-c3ccncc3)nn12	6	i	-5	i	2
CC1CN(S(=O)(=O)c2ccc(C(=O)Nc3nnc(-c4ccccn4)o3)cc2)CC(C)O1 (configuration not stated)	-8	i	-22	i	-4
COc1cc(/C=C2/CC/C(=C/c3ccc(O)c(OC)c3)C2=O)ccc1O	-58	i	-19	-13*	-3
CCOC(=O)c1cc(NC(=O)CNCC(c2ccccc2)N(C)C)cc(C(=O)OCC)c1 (configuration not stated)	-5	i	38*	i	15
CCOc1cc(/C=C2\N=C(SCC)SC2=O)cc([N+](=O)[O-])c1OC(C)=O	-105	100*	-9	i	15
Cc1nn(-c2ccc(N3CCOCC3)nn2)c(C)c1CCC(=O)NCc1ccccc1	4	i	-36	i	-8
O=C(COC(=O)/C=C/c1ccccc1[N+](=O)[O-])NCC(F)(F)F	3	i	-2	i	-9
CC1(c2ccc(OC(F)F)cc2)NC(=O)N(CC(=O)Nc2cccc(S(N)(=O)=O)c2)C1=O (configuration not stated)	-4	i	-6	i	-9
C[C@H](CO)N1C[C@H](C)[C@@H](CN(C)C(=O)NC2CCCCC2)Oc2ccc(NC(=O)Nc3ccc(C(F)(F)F)cc3)cc2C1=O	18	.	.	-5*	-25
CCCCCC(=O)Nc1ccc(N2CCN(C(=O)CCC)CC2)cc1	-3	100*	-26	i	0
CSc1ccccc1C(=O)NC1CCCc2ccccc21 (configuration not stated)	-2	i	-16	i	9
CCNC(=O)N1CCC(c2nc3ccccc3s2)CC1	0	i	-22	i	9
C/C=C(\C)C(=O)NCCN1C2=NC[C@H](Cc3ccccc3)N2C[C@@H]1Cc1ccc(OC)cc1	22	i	.	i	39
